We go through ten compounds from ChEMBL document CHEMBL3244376, “Synthesis and biological activity of highly active alpha-aza analogues of luliberin” (1978).

Activity calls are given as the source filed them. The calls are words filed in the database; no cut-off is given here. Where a SMILES comes first, the peptide text is derived from it. [ ]: non-standard residue; d: D form. The star is where a group is joined. pGlu = O=C1CC[C@@H](C(=O)O)N1; X2 = CN(N*)C(N)=O

In assay [1] the test system is Rattus norvegicus. In words: Ovulation-inducing activity in androgen-sterilized constant-estrus rat at 1.0 ug, iv. The assay is classed as functional, organism-based. The procedure, abridged:
(§1)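 Androgen-sterilized constant-estrus rats. Doses are given as μg per rat. The readout is ovulation, scored as the number of animals ovulating out of the number treated at each dose. Groups held 3 to 6 rats.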

Assay [2] deals with Rattus norvegicus. The assay can be described thus: Ovulation-inducing activity in androgen-sterilized constant-estrus rat at 0.25 ug, iv. The class given is functional, organism-based. The procedure, abridged: as §1
Assay [3] concerns Rattus norvegicus. The assay can be described thus: Ovulation-inducing activity in iv dosed androgen-sterilized constant-estrus rat relative to luliberin. The assay is classed as functional.
Assay [4] relates to Rattus norvegicus. In words: Ovulation-inducing activity in androgen-sterilized constant-estrus rat at 0.005 ug, iv. The assay is classed as functional, organism-based. The procedure, abridged: as §1
Assay [5] concerns Rattus norvegicus. In words: Ovulation-inducing activity in androgen-sterilized constant-estrus rat at 0.0025 ug, iv. The assay is classed as functional, organism-based. The procedure, abridged:
as §1

The subject of assay [6] is Rattus norvegicus. In words: Ovulation-inducing activity in androgen-sterilized constant-estrus rat at 0.125 ug, iv. The class given is functional, organism-based. The procedure, abridged: as §1
Assay [7] relates to Rattus norvegicus. The assay can be described thus: Ovulation-inducing activity in androgen-sterilized constant-estrus rat at 0.001 ug, iv. The assay is classed as functional, organism-based. The procedure, abridged:
as §1

Assay [8] relates to Rattus norvegicus. The assay can be described thus: Ovulation-inducing activity in androgen-sterilized constant-estrus rat at 0.05 ug, iv. The class given is functional, organism-based. In outline:
as §1

Assay [9] has as its system Rattus norvegicus. In words: Ovulation-inducing activity in androgen-sterilized constant-estrus rat at 0.01 ug, iv. The assay is classed as functional, organism-based. In outline:
as §1

For assay [10], the system named is Rattus norvegicus. In words: Ovulation-inducing activity in androgen-sterilized constant-estrus rat at 0.062 ug, iv. The assay is classed as functional, organism-based. In outline: as §1
The test system of assay [11] is Rattus norvegicus. The assay can be described thus: Ovulation-inducing activity in androgen-sterilized constant-estrus rat at 0.031 ug, iv. The class given is functional, organism-based. The procedure, abridged:
as §1

Assay [12] relates to Rattus norvegicus. The assay can be described thus: Ovulation-inducing activity in androgen-sterilized constant-estrus rat at 10 ug, iv. The class given is functional, organism-based. In outline: as §1
Assay [13] has as its system Rattus norvegicus. The assay can be described thus: Ovulation-inducing activity in androgen-sterilized constant-estrus rat at 0.10 ug, iv. The class given is functional, organism-based. The procedure, abridged: as §1

For `CC(C)C[C@H](NC(=O)CNC(=O)[C@H](Cc1ccc(O)cc1)NC(=O)[C@H](CO)NC(=O)[C@H](Cc1c[nH]c2ccccc12)NC(=O)[C@H](Cc1cnc[nH]1)NC(=O)[C@@H]1CCC(=O)N1)C(=O)N[C@@H](CCCNC(=N)N)C(=O)N1CCC[C@H]1C(=O)NN(C)C(N)=O` ([pGlu]HWSYGLRP-X2), in the assay with Rattus norvegicus [1], the outcome was Active. In addition, in the assay with Rattus norvegicus [2], the result was inactive.

As to `CC(C)C[C@H](NC(=O)[C@@H](Cc1ccccc1)NC(=O)[C@H](Cc1ccc(O)cc1)NC(=O)[C@H](CO)NC(=O)[C@H](Cc1c[nH]c2ccccc12)NC(=O)[C@H](Cc1cnc[nH]1)NC(=O)[C@@H]1CCC(=O)N1)C(=O)N[C@@H](CCCNC(=N)N)C(=O)N1CCC[C@H]1C(=O)NNC(N)=O`, the “fold change (FC)” value in the assay on Rattus norvegicus [3] is reported as 5. For the same compound, in the assay on Rattus norvegicus [4], the result was Active. In the assay with Rattus norvegicus [5], the result was inactive.

In the case of `CCNC(=O)N1CCCN1C(=O)[C@H](CCCNC(=N)N)NC(=O)[C@H](CC(C)C)NC(=O)[C@@H](Cc1ccccc1)NC(=O)[C@H](Cc1ccc(O)cc1)NC(=O)[C@H](CO)NC(=O)[C@H](Cc1c[nH]c2ccccc12)NC(=O)[C@H](Cc1cnc[nH]1)NC(=O)[C@@H]1CCC(=O)N1`, the outcome with Rattus norvegicus [1] was Active. For the same compound, the outcome in the assay on Rattus norvegicus [6] was inactive.

Turning to `CC(C)C[C@H](NC(=O)[C@@H](CO)NC(=O)[C@H](Cc1ccc(O)cc1)NC(=O)[C@H](CO)NC(=O)[C@H](Cc1c[nH]c2ccccc12)NC(=O)[C@H](Cc1cnc[nH]1)NC(=O)[C@@H]1CCC(=O)N1)C(=O)N[C@@H](CCCNC(=N)N)C(=O)N1CCC[C@H]1C(=O)NNC(N)=O`, the outcome in the assay with Rattus norvegicus [7] was inactive. In addition, the outcome with Rattus norvegicus [8] was Active.

`CC(C)C[C@H](NC(=O)[C@@H](Cc1ccccc1)NC(=O)[C@H](Cc1ccc(O)cc1)NC(=O)[C@H](CO)NC(=O)[C@H](Cc1c[nH]c2ccccc12)NC(=O)[C@H](Cc1cnc[nH]1)NC(=O)[C@@H]1CCC(=O)N1)C(=O)N[C@@H](CCCNC(=N)N)C(=O)N1CCC[C@H]1C(=O)NCC(N)=O`: in the assay with Rattus norvegicus [4], the outcome was inactive. For the same compound, in the assay on Rattus norvegicus [9], the outcome was Active.

On to `CC(C)C[C@@H](C(=O)N[C@@H](CCCNC(=N)N)C(=O)N1CCC[C@H]1C(=O)NNC(N)=O)N(C)C(=O)[C@@H](Cc1ccccc1)NC(=O)[C@H](Cc1ccc(O)cc1)NC(=O)[C@H](CO)NC(=O)[C@H](Cc1c[nH]c2ccccc12)NC(=O)[C@H](Cc1cnc[nH]1)NC(=O)[C@@H]1CCC(=O)N1`, for which the outcome with Rattus norvegicus [4] was inactive. In addition, the outcome in the assay with Rattus norvegicus [9] was Active.

For `CC(C)C[C@H](NC(=O)[C@@H](Cc1c[nH]c2ccccc12)NC(=O)[C@H](Cc1ccc(O)cc1)NC(=O)[C@H](CO)NC(=O)[C@H](Cc1c[nH]c2ccccc12)NC(=O)[C@H](Cc1cnc[nH]1)NC(=O)[C@@H]1CCC(=O)N1)C(=O)N[C@@H](CCCNC(=N)N)C(=O)N1CCC[C@H]1C(=O)NNC(N)=O`, in the assay on Rattus norvegicus [3], the “fold change (FC)” value was 5. Moreover, in the assay on Rattus norvegicus [10], the result was Active. In addition, in the assay with Rattus norvegicus [11], the outcome was inactive.

In the case of `CC(C)C[C@H](NC(=O)N(Cc1ccccc1)NC(=O)[C@H](Cc1ccc(O)cc1)NC(=O)[C@H](CO)NC(=O)[C@H](Cc1c[nH]c2ccccc12)NC(=O)[C@H](Cc1cnc[nH]1)NC(=O)[C@@H]1CCC(=O)N1)C(=O)N[C@@H](CCCNC(=N)N)C(=O)N1CCC[C@H]1C(=O)NNC(N)=O`, the outcome in the assay on Rattus norvegicus [12] was Active.

For the compound `CC(C)C[C@@H](C(=O)N[C@@H](CCCNC(=N)N)C(=O)N1CCC[C@H]1C(=O)NNC(N)=O)N(C)C(=O)[C@@H](Cc1ccccc1)NC(=O)[C@H](Cc1ccc(OC(C)(C)C)cc1)NC(=O)[C@H](CO)NC(=O)[C@H](Cc1c[nH]c2ccccc12)NC(=O)[C@H](Cc1cnc[nH]1)NC(=O)[C@@H]1CCC(=O)N1`, the “fold change (FC)” value with Rattus norvegicus [3] came out at 5. The result with Rattus norvegicus [13] was Active.

As to `CCNC(=O)[C@@H]1CCCN1C(=O)[C@H](CCCNC(=N)N)NC(=O)[C@H](CC(C)C)NC(=O)[C@@H](COC(C)(C)C)NC(=O)[C@H](Cc1ccc(O)cc1)NC(=O)[C@H](CO)NC(=O)[C@H](Cc1c[nH]c2ccccc12)NC(=O)[C@H](Cc1cnc[nH]1)NC(=O)[C@@H]1CCC(=O)N1`, the outcome in the assay with Rattus norvegicus [13] was Active.
